We go through three compounds from paper PMC10962727 (PNAS Nexus, 2024).

The nature of one series: Pharmacokinetics in mice. To be noted: female, CD1, mouse, plasma, po, 20 mg/kg. The format is in vivo. In a few lines: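 Female CD1 mice and male beagle dogs received test compound orally in 0.5% methylcellulose:0.5% Tween-80 or intravenously in saline, both at 5 mL/kg. After oral dosing, plasma concentrations were measured at 30 min, 1 h, 3 h, 8 h and 24 h.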
For series [1], the target named is T1, MST1 (Homo sapiens, UniProt Q13043).
T1 sequence (Q13043 1-487): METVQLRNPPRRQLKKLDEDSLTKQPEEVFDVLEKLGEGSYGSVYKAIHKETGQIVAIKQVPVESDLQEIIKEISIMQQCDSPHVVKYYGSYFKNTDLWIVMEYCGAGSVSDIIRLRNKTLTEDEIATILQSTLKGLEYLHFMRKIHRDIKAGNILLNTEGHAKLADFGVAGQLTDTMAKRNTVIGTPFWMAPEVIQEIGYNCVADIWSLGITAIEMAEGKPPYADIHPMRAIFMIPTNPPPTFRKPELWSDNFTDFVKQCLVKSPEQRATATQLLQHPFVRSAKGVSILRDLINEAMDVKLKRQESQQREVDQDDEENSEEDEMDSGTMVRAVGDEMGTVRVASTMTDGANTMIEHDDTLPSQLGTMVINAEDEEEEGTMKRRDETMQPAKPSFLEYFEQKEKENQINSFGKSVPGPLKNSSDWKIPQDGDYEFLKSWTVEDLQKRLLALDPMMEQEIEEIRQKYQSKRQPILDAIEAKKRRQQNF
To be noted: high-throughput MST1 inhibition screen ref 16, 17; cited from earlier work.

For a further series, the target named is EGFR (Homo sapiens, UniProt P00533). The series can be described thus: EGFR inhibition. The format is biochemical.
EGFR, sequence (P00533 25-1210): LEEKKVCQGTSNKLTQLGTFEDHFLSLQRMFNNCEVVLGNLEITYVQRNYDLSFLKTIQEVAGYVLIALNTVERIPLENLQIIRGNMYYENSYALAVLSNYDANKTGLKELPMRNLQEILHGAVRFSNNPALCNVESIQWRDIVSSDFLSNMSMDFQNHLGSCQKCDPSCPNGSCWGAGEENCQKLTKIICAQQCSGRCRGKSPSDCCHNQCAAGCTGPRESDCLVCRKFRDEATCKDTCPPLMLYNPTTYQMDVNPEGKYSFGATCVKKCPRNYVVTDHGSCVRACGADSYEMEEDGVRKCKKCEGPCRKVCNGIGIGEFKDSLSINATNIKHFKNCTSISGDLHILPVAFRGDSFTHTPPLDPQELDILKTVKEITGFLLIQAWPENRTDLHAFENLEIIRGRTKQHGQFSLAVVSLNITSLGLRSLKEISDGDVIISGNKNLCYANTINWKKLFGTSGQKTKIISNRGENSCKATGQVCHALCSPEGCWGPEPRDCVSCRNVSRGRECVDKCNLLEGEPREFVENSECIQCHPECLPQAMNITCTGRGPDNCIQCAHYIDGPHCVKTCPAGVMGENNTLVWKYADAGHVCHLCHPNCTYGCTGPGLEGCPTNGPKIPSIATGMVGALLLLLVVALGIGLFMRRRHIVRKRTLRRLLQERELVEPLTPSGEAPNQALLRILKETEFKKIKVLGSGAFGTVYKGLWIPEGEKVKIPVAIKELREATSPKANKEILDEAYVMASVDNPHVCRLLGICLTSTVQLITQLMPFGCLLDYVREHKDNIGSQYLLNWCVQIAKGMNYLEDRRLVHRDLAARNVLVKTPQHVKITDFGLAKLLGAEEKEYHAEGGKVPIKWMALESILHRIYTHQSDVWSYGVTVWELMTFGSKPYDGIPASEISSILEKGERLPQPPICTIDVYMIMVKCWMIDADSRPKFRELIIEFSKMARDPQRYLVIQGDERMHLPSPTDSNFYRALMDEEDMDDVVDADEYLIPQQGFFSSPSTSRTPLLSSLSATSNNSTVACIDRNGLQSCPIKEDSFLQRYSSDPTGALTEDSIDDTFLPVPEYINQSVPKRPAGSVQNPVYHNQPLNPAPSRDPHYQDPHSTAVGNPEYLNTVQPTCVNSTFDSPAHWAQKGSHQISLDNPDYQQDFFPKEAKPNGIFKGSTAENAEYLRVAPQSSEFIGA
In series [2] the target is T1, MST1. The series can be described thus: MST1 inhibition. The format is biochemical. To be noted: vs neratinib.
For the next series, the system named is MST1/2. As to conditions: cited from earlier work.

By AUC(0-t) is commonly meant exposure summed from dosing to a finite time, without extrapolation to infinity. Usually Cmax stands for the highest concentration seen after dosing. The MRT is the average time that molecules of a dose stay in the body. Broadly, the Tmax is the time from dosing to the highest level. Regarding `CCOc1cc2ncc(C#N)c(Nc3ccc(OCc4ccccn4)c(Cl)c3)c2cc1NC(=O)/C=C/CN(C)C` [Neratinib], in the series “Pharmacokinetics in mice”, the AUC(0-t) worked out at 3120 ng·h/mL, the maximum concentration (Cmax) worked out at 342 ± 152 ng/mL, the mean residence time MRT amounted to 5.4 ± 1.3 h and the time of peak concentration (Tmax) came to 4 ± 3 h. Moreover, at MST1 [1], the “MST1 inhibitory activity (in words)” value is “high MST1 inhibitory activity”.

The term IC50 denotes the concentration that inhibits the measured activity by half. In the case of `CCOc1cc2ncc(C#N)c(Nc3ccc(OCc4ccccn4)c(Cl)c3)c2cc1NC(=O)CCCN(C)C` [mBNB885], the “fold reduction in potency toward EGFR / EGFR inhibition” value on EGFR (compared with preceding/parent compound) came out at 5 fold. At EGFR (read-out: EGFR IC50), the IC50 worked out at 1.42 nM. For the same compound, the “MST1 activity (in words)” value on MST1 [2] was “preserved MST1 activity”.

XMU-MP-1: the “MST1/2 inhibition (in words)” value with MST1/2 was “selective MST1/2 inhibition”.
